Source: the RNAGym collection of RNA variant scans (doi:10.1126/science.aae0568)
Fewer inactive variants are shown than the library holds.

B1: tRNA (parent)
chain: GUUCCGUUGGCGUAAUGGUAACGCGUCUCCCUCCUAAGGAGAAGACUGCGGGUUCGAGUCCCGUACGGAACG

Variants of: B1
Assay: yeast fitness relative to wild type (ratio to wild type); higher = fitter; tRNA-Arg(CCU), competitive growth, 37 C, YPD
Procedure, shortened: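 Variants of the tRNA-Arg(CCU) gene, chemically synthesised with a 3% per-site mutation rate at 69 sites, were placed at the native genomic locus in Saccharomyces cerevisiae. The pooled strains were competed in YPD at 37°C for 24 hours in six parallel replicates. Gene amplicons from the start population and from each end population were read by 100-nucleotide paired-end sequencing. Darwinian fitness relative to wild type came from changes in genotype frequencies; genotypes needed ≥ 100 starting reads, and estimates < 0.5 were set to 0.5.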

Row | Variant | yeast fitness
1 | GUUCCGUUGGCGUAAUGGUAACGGGUCUCCCUCCUGAGGAGAAGACUGCGGGUUCGCGUCUCGUACGGAACG | ≤ 0.5
2 | GUUCCGUUGGCGUAAUGGUAACGCGUCUCCCUCCUAAGGUGAGGACUGCGGGUUCGAGUCCCGUUCGGAACG | 0.675
3 | GUUCCGUUGGCGUAAUGGUAACGCGUCUCCCUAGUAAGGAGAAGACUGCGGGUUCGAGUACCGUACGGACCG | ≤ 0.5
4 | GUUCCGUUGGCGUACUGGUAACGCAUAUCCCUUAUAAGGAGAAGACUGCGGGUUCGAGUCUCGUACGGAACG | ≤ 0.5
5 | GUUCCGUUGGCGUCAUGGUAACGCGUCUCCCUCCUUAGGAGAAGACUGCGGGUUCGAGUUCCGUACGGUACG | ≤ 0.5
6 | GUGCCGUUGGCGUAAUGGUAACGCGUCUCCCUCCUAAGGAGAAGACUCCGGGUUCGAGUCCCGUACGGAACG | 1.06
7 | GUUCCGUUGGCCUGAUGGUAAUGCGUCUCCCUCCUAAGGAGAAGACUGCGGGUCCGAGUCUCGUACGGAACG | ≤ 0.5
8 | GUUCCGUUGGUGUAAUGGUCACGCGUCUGCCUCCUAAGGAGGAGACUGCGGGUUCCAAUCCCGUACGGAACG | ≤ 0.5
9 | GUUCAGUUGCCGUAAUGGUAACGCGCCUCCCUCCUAAGGAGAAGACUGCGGCUUCGAGUCCCGUACGGAACG | ≤ 0.5
10 | GGUCCGUUGGCGUAAUGGUAACGCGUCUCCCUCCUAAGGAGAAGACUCCGGGUUCGAGUCCCGUAUGGAACG | 0.519
11 | GUUCCGUUGGCGUAAUGGUUACGCGUCUCCUUCCUAAGGAGAAGACUGCGGGUUCAAGUCCCGUACGGCACG | ≤ 0.5
12 | GUUGCGUUGGCGUAAUGGUUACGCGUCUUCCUCCUAAGGAGAAGACUGUGGGUUCGAGUCCCGUACGGAACG | ≤ 0.5
13 | GUUCCGUUGGCGUAAUGGUAACGCGUGACCCUCCUAAGGAGAUGACUGCGGGUUCGAGUCCCGUACGGAACG | 0.582
14 | GGUCCGUUGGCGUAAUGGUAAUGCGUCUCCCCCCUAAGGAGAAGACUGCGGGUUCGAGUCCCGUACGGAACG | ≤ 0.5
15 | GUUCCGUUGGCGUAAUGAUAACGCGUCUCCCUCCCAAGGAGAAGACCGCCGGUUCGAGUCCCGUACGGAACG | ≤ 0.5
16 | GUUCCGUUGGCAUAAUGGUAACGCGUCUCCCUCCUAAGGAGAAGACUGCGGGUUCGAGUCCCGUACUGAACG | 0.797
17 | GUUCGGUUGGCGUCAUGAUAACGCGUCUCCCUCCUAAGGAGAGGCUUGCGGGUUCGAGUCCCGUACGGCACG | ≤ 0.5
18 | GUUCCGUUGGCGUACUGGUAACGCGUCUCCAUCCUAUGGAGAAGACUGCGGGUUCGAGUCCCGUACGGAACG | ≤ 0.5
19 | GUUCCGUUGGCGUAAUGGUAACGCGUCUCUCUCCUAAGGAGAACACUGCGGGUUCGAGUCCCGUACGGAACG | 0.662
20 | GUUCCGUUGGCGGAAUGGUAACGCGUCCCCCUCCUAAGGAGAAGACUGCGGGUUCGAGUCCCGUACGGAACG | 0.867
21 | GUUACGUUGGCGUAAUGGUAACGCGUUUCCCUCCUAAGCAGAAGACUGCGGGUUCGAGUCCCGUACGGAACG | 0.632
22 | GUUCCGUUGGCGUAAUGGUACCGCGUCUCCCCCAUAAGGAGAAGACUGCGGGUUCGAGUCCCGUACGGAACG | ≤ 0.5
23 | GUUCCGUUGGCGUAAUGGUGACGCGUCUCCGUCCUAAGGAGAAGACUGCGGGUUCGAGUCGCGUAUGGUACG | 0.545
24 | GUUCCGUUGGCGUAAUGGUAACGCGUCUCCCUCCUAAGGAGUAGACUGCGGGUUCGAGUCCCGUAUGGAACG | 0.793
25 | GUUCCGUUGGCGUAAUGGUAACGCGUCUCCCUUCUAAGGAGAUGACUGGCGGUUCGAGUCCCGUCCGGAACG | ≤ 0.5

Row | Variant | yeast fitness
26 | GUUCCGUCGGCGUAAUGGUAACGCGUCUCCCUCCUAAGGAGAAGAAUGCGGGUUCGAGUCCCGUACGGAACG | 1.01
27 | GUUCCGUUGGCAGAAUGGCAGCGCGUCUCCCUCCUAAGGAGAAGACUGCGGAUUCGAGGCCCGUACGGAACG | ≤ 0.5
28 | GUUCCGUUGGCGAAAUGAUAACGCGUCUCCCUCCUAAGGAGAAGACUGCGGGUUCGAGUCCCGUACGGAACG | 0.705
29 | GUUCCGUCGGCGUAAUGGUAACGCGUCUCCCUCCUAAGGAGAAAACUGCGGGUUUGAGUCCCGUACGGAACG | ≤ 0.5
30 | GUUCCGGUGGGGUAAUGGUAACGCGUCUCGCUGCUAAGGAGAAGACUCCGGGUUCGAGUACCGUACGGAACG | ≤ 0.5
31 | GUUCCGUUGGCGUAAUGGUAACGCGCCUCGCUCAUAAGGAGAAGACUGGAGGUUCGAGUCCCGAACGGAACG | ≤ 0.5
32 | GUUCCGUUGGGGUACUGGUAACGCGUCUCCCUCCUAAGGAGAAGACUGCGGGUUCGAGUCCGGUACGGAACG | ≤ 0.5
33 | GUUCCGUUGGCGUAGUGGUAAGGCGUCUCCCUCCUUAGGGGAAGACUGCGGGUUCGAGACCCGUACGGAACG | ≤ 0.5
34 | GUUCCGUUGACGUAAUGGUAACGCGUCUCCCUCCUAAUGAGAAGACUGCGGGUUCGAGUCCCGUACCGAACG | ≤ 0.5
35 | GUGCUGUUGGCGUAAUGGUAACGCGUCUCCCUCCUAAGCAGAAGACAGCGGGUUCGAGUCCCGUACGGAACG | 0.538
36 | GUUCCGUUGGCGUAAUGGUAAUGCGUCUCCCUCCUAAGGAGAAGAGUGCGGGUUAGAGUCCCGUAAGGAACG | 0.564
37 | GUUACGUUGGCGUAAUGGUAACGCGUCUCGCUCCUAAGGAGAAGACUGCAGGUUCGAGUCCCGUACGGAACG | ≤ 0.5
38 | GUUCCGUUGACGUAAUGGUAACGCGUCUCCUUCCUAACGAGAAGACUGCGGGUUCGAGUCCCGUACGGAACG | 0.512
39 | GUUCCGUUGGCGUAAUGGUAACGCGUCUCCCUCUUAAGGGGAAGACUGCGGGUUCGAGUCCCGUACGGUACG | 0.574
40 | GUUACGUUGGCGUAAUGGUAACGUGUCUUCCUCCUAAGGAGAAGACUGCGGGUUCGAGUCCCGUACGGAACG | ≤ 0.5
41 | GUUCCGUUGGCGUAAUGGUAACGCGUCUCCCUCCUCAGGAGAAGACUGCGGGUUCGAGUUCUGUCCGGAACG | ≤ 0.5
42 | GUUCCGUUGGCGUAAUGGUAACGCGUCUCCCUCCUGAGGAGAAGACUGCGGGUUCGAGUCCCGUACGGGACG | 0.932
43 | GUUCCGUUGGUGUAAUGGUAACGCGUCUCCCUCGUAAGGAGCAGACUGCGGGUUCGAGUCCCGUACGGAACG | ≤ 0.5
44 | GCUCCGUUGGAGUAAUGGUAAGGCGUCUCCCUCCUAAGGAGAAGACUGCGGGUCCAAGUCCCGUACGGAACG | ≤ 0.5
45 | GUUCCGUUGGCGUAAUGGUGAUGCGUCUCCCUCCUAUGGACAAGAAUGCGGGUUCGAGUCCCGUACGGAACG | ≤ 0.5
46 | GUUCCGUUGGCGUAAUGGUAACGCGUCUCCCUCCUAAGGACAAGACUGCGGGUUCGUGUCCCGUACGGAACG | 0.661
47 | GUUCCGUUGGCGUAAUGGUAACGCGUCUCCCUCCUAAGGAGGAGUCUGCGGGUUCGAGUCCCGCACGGACCG | ≤ 0.5
48 | GUUCCGUUGGCAUAAUGGUAACGCGUCUCCCUCCUAAGGAAAAGACUGCAGGUUCGAGUCCCGUACGGAACG | ≤ 0.5
49 | GUUCCGUUGGCGUAAUGGUAAUGCGUCUCCCUCCUAAGGAGAAGAGUGGGGGUUCGAGUCCCGUACGGAACG | 0.564
50 | GUUCCGUUGGCGUAAUGGUAACGCGUCUCCCUGCUAAGGAGAAGACUGCGGGUUAGAAUCCCGUACGGAACG | 0.609

Row | Variant | yeast fitness
51 | GUUCCGUUAACGUAAUGGUAGCGCGUCUCCCUCCUAAGGAGAAGACUGCGGGUUCAAGUCCCGUUCGGAACG | ≤ 0.5
52 | GUUCCGUUGGCGUAAUGGAAAGGCGUCUCCCUCUUAAGGAGGGGACUGCGAGUUCGAGUCCCGUACGGAUCG | ≤ 0.5
53 | GUUCCGUUGGCGUAAUGGUAACGCGUCGCCAUCCUAAGGAGAAGACUGCGGGUUCGAGUCUCGUACGGAACG | ≤ 0.5
54 | GUUCCGUUGGCGUAAUGGUAACGCGACUCCCUCCUAAGGAGAAGACUGCGGGUUCGCGUCCCGUACGGAUCG | ≤ 0.5
55 | GUUCCGUUGGCGUAAUGGUAACGCGUCUCCCUCCAAAGGAGAAGCCUGCGGGUUCGAGUCCCGUACGGAACG | 0.576
56 | GUUCCGUUGGCGUAAUGGUAACGCGUCUCCCUCCUAAGGGGAAGAAUGCGGGUUCGAGUCUCGUACAGAACG | ≤ 0.5
57 | GUUGCGUUGGCGUAAUCGUAACGCGUCUCCCUACUAAGGAGAAGACUGCGGGUUCCAGUCCCGUACGGACCG | 0.542
58 | GUUCCGUUGGCGUAAUGGUAACGCGUCUCCCUCCUUAGGAGAAGACUGCGGGUUCGAGUCUCGUAUGGAACG | 0.582
59 | GUUCCGUUGGCAUAUUGGUAACGUGUCUCCCUCCUAAGGAGAACACUGCGGCUUCGAGUCCCGUACGGUACG | ≤ 0.5
60 | GUUCCGUUGGCGUACUGGUAACGCGUCUCCCUCCUAAAGAGAAGACUGCGGGUACGUGUCCCGUACGGAACG | ≤ 0.5
61 | GUUCCGUUGGCAUAAUGGUAACGCGUCUCUCGCCUUAGCAGAAGACUGCCGGUUCGAGUCCCGUACGGAACG | ≤ 0.5
62 | GUUCCGUUGGCGUAAUGGCAACGCGACUCCCACCUAAGGAGAAGACUGCGGGUUCGAGUCCCGUACGGAACG | 0.541
63 | GUACCGUUGGCGUAAUGGUAACGUGUCUCCCCCCUAAGGAGAAGACUGCGGGUUCGAGUCCCGUACGGAACG | 0.513
64 | GUUCCGUUGGCGUAAUGGUAACGAGUCUCCCUACUAAGGAGAAGACUGUGGGUUCGAGUCCCGUACGGUACG | ≤ 0.5
65 | GUUCCGUUGGCGUAAUGGUAACGCGUCUCCCCCCUAAGGAGAAGACAGCGGGUUCGAGUCCCGUACGGAACG | 0.9
66 | GUUCCGUUAGCGUAAUGGUAACGCGUCUCCCGCCUAAGGAGAAGACUGCGGGUUCGAGUCCCGUACGGAACG | 0.616
67 | GUUCCGUUGGCGUACUGGUAACGCGUCUCCCUCCUAAGGAGAAGACUGCGGGUUCGAGUCUCGUACGGUACG | 0.571
68 | GUUCCGUUAGCGUAAUGGUAACGCGUCUGCCUCCUAAGGAGAAAACUGCGGGUUCGAGUCCCGUACGGAACG | 0.614
69 | GUUCCGUUGGCGUAAUGGUGACGCGUCUCCCUCCUACGAAGAAGACUGCGGGUUCGAGUCCCGUUCGGACCG | ≤ 0.5
70 | GUUCCGUUGGCGUAUUGGUAACGCGUCUCCCUCCUGAGGAGAAGACUGCGGGUUGGAGUCCCGUACGGAACG | 0.565
71 | GUUCCGUUGGCGUAAUCGUAACGCGUCUCCCUUCUACGGAGAAGACUGCGGGUUCGAGUCCCGUACGGAACG | ≤ 0.5
72 | GGUCCGUUGGCGUAAUGGUAACGCGUCUCCAUCCUAAGGAGAAGACUGCGGGUUCUAGUCCCGUACAGACCG | ≤ 0.5
73 | GUUCCGUUAGCGUAAUGGUUACGCGUCUCCCUCGUAAGGAGUAGACUGCGGGUUCGAGUCCCGUACGCAACG | ≤ 0.5
74 | GUUCCGUUGGCGUAAUGGUAACGCGUCCACCUCCUAAGGAGAAGACUGCGGGUUCGAGUCCCGUACGGAACG | 0.703
75 | GUUCCGUUGGCGUAAUGGUAACGCAUCUCCCUACUAAGGGGAAGACUGCGGGUUCGAGUCCCGUACGGACCG | ≤ 0.5
